Results taken from ChEMBL document CHEMBL4699666, “Cyclic Peptidyl Inhibitors against CAL/CFTR Interaction for Treatment of Cystic Fibrosis” (J Med Chem, 2020).
Activity calls are given as the source filed them. The rule behind the calls is not given here. Positions of bridges follow the written chain, without caps; N, C: chain ends. Non-standard residues stand in square brackets, D forms with d. Residues, ends and D or L forms follow the SMILES beside them. 2Nal = N[C@@H](Cc1ccc2ccccc2c1)C(=O)O; Bta = N[C@@H](Cc1csc2ccccc12)C(=O)O; Pen = CC(C)(S)[C@H](N)C(=O)O; Tle = CC(C)(C)[C@H](N)C(=O)O; Pip = O=C(O)[C@@H]1CCCCN1

What was measured:
[1] = Drug uptake in human HeLa cells assessed as absolute cytosolic entry efficiency at 5 uM incubated for 2 hrs by flow cytometry; assay type: ADME, subcellular, Cytoplasm
[2] = Drug metabolism in human HCT-116 cells assessed as formation of (2S)-2-[[(2S)-2-[[(2S,3R)-2-[[(2R)-2-[[(2S)-1-[(2S)-2-[[(2S)-2-[[(2S)-2-[[(2S)-2-[[(2R)-2-[[(2R)-2-acetamido-3-sulfanyl-propanoyl]amino]-5-guanidino-pentanoyl]amino]-5-guanidino-pentanoyl]amino]-5-guanidino-pentanoyl]amino]-3-(2-naphthyl)propanoyl]amino]-3-(benzothiophen-3-yl)propanoyl]piperidine-2-carbonyl]amino]-3-methyl-3-sulfanyl-butanoyl]amino]-3-hydroxy-butanoyl]amino]-5-guanidino-pentanoyl]amino]-3,3-dimethyl-butanoic acid at 5 uM incubated for 4 to 24 hrs by MALDI-TOF-TOF mass spectrometry; assay type: ADME, cell-based; conditions: hct-116, 5 µM, time 4-24 hrs
Outline: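 HCT116 spheroids (7,000 cells seeded on agarose, grown 12 days) were exposed to 5 μM cyclic peptide for 4 or 24 h. They were washed, gelatin-embedded and cut into 16 μm sections. Positive-ion MALDI-TOF-TOF imaging (m/z 360–1400) gave heatmaps, scaled to the most intense signal, for intact peptide and about 20 possible proteolytic fragments.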

[3] = Toxicity in human CFBE41o- cells assessed as reduction in cell viability up to 50 uM incubated for 72 hrs by MTT assay; assay type: cell-based
Outline: (§1)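 CFBE41o-, HCT116 or H358 cells were seeded at 5 × 10^3 per well and the next day exposed for 72 h at 37 °C to serial dilutions of peptide in DPBS at constant 0.5% DMSO. MTT was added for 4 h, formazan was solubilized with SDS-HCl overnight and absorbance read at 565 nm. Viability was expressed relative to 0.5% DMSO controls (100%); n = 3.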

HCT-116 = test: Toxicity in human HCT-116 cells assessed as reduction in cell viability up to 50 uM incubated for 72 hrs by MTT assay; assay type: cell-based; conditions: hct-116, 72 h; outline: as §1
NCI-H358 = test: Toxicity in human NCI-H358 cells assessed as reduction in cell viability up to 50 uM incubated for 72 hrs by MTT assay; assay type: cell-based; conditions: nci-h358, 72 h; outline: as §1
Epithelial cell = test: Inhibition of CAL and CFTR F508del mutant interaction in human CF-HBE cells isolated from patient with F508del mutation assessed as increase in short-circuit current incubated for 24 hrs in presence of 5 uM VX-661 by relative to VX-661 alone; assay type: cell-based
Outline: (§2)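 Primary bronchial epithelia from F508del/F508del donors (three donors) were grown at air/liquid interface and given corrector (5 μM VX-661) or none. After 24 h, peptide or DMSO was applied apically in Hank's solution for 1 h, then removed, and cells were kept a further 24 h. Ussing chambers used Ringer's with a low-chloride apical side. Isc changes were read after forskolin (10 μM) activation and Inh-172 inhibition; n = 5 filters.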

[4] = tested on: Cystic fibrosis transmembrane conductance regulator (Homo sapiens), P13569 [F508del]; test: Corrector activity at CFTR F508del mutant in human CF-HBE cells isolated from patient with F508del mutation assessed as increase in short-circuit current at 5 uM incubated for 24 hrs; assay type: cell-based; conditions: Epithelial cell, filed as activator; outline: as §2
[5] = molecular target: T1, Na(+)/H(+) exchange regulatory cofactor NHE-RF1 (Homo sapiens, UniProt O14745); test: Binding affinity to NHERF1 PDZ1 domain (unknown origin) expressed in Escherichia coli BL21 incubated for 1 hr by fluorescence polarization based competition assay
T1 sequence (O14745 whole entry): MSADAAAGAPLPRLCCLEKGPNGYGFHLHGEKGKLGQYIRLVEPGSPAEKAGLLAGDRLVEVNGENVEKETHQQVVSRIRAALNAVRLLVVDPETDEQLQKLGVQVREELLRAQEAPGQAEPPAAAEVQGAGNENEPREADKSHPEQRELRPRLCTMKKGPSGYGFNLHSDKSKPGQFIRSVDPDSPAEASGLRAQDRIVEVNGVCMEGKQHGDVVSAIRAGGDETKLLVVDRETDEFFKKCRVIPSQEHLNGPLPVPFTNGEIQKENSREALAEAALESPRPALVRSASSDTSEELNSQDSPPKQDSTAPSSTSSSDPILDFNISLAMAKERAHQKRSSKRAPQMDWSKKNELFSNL
Outline: (§3)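 CAL, NHERF1 and NHERF2 PDZ domains carried a C-terminal His6 tag, were expressed in E. coli BL21 (0.1 mM IPTG, 16 h at 18 °C) and purified on Ni-NTA. For direct binding, 50 nM fluorescein-labelled peptide was titrated with PDZ protein (0–2.5 μM CAL; 0–25 μM NHERF1/2) in PBS pH 7.4 with 0.01% Triton X-100 and 2 mM TCEP for 1 h at room temperature. Fluorescence polarization gave KD; n = 3.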

[6] = molecular target: T2, Na(+)/H(+) exchange regulatory cofactor NHE-RF2 (Homo sapiens, UniProt Q15599); test: Binding affinity to NHERF2 PDZ1 domain (unknown origin) expressed in Escherichia coli BL21 incubated for 1 hr by fluorescence polarization based competition assay; outline: as §3
[7] = molecular target: T2, Na(+)/H(+) exchange regulatory cofactor NHE-RF2; test: Binding affinity to NHERF2 PDZ2 domain (unknown origin) expressed in Escherichia coli BL21 incubated for 1 hr by fluorescence polarization based competition assay
Homo sapiens [8] = organism: Homo sapiens; test: Selectivity index, ratio of Kd for binding affinity to NHERF1 PDZ1 domain (unknown origin) expressed in Escherichia coli BL21 to Kd for binding affinity to C-terminal His6 tagged CAL PDZ domain (unknown origin) expressed in Escherichia coli BL21; outline: as §3
Homo sapiens [9] = organism: Homo sapiens; test: Selectivity index, ratio of Kd for binding affinity to NHERF2 PDZ1 domain (unknown origin) expressed in Escherichia coli BL21 to Kd for binding affinity to C-terminal His6 tagged CAL PDZ domain (unknown origin) expressed in Escherichia coli BL21; outline: as §3
[10] = molecular target: T3, Golgi-associated PDZ and coiled-coil motif-containing protein (Homo sapiens, UniProt Q9HD26); test: Binding affinity to C-terminal His6 tagged CAL PDZ domain (unknown origin) expressed in Escherichia coli BL21 incubated for 1 hr by fluorescence polarization assay
[11] = molecular target: T3, Golgi-associated PDZ and coiled-coil motif-containing protein; test: Binding affinity to C-terminal His6 tagged CAL PDZ domain (unknown origin) expressed in Escherichia coli BL21 incubated for 1 hr using FAM-22 probe by fluorescence polarization based competition assay
[12] = Drug uptake in human HeLa cells at 5 uM incubated for 2 hrs by flow cytometry relative to CPP9; assay type: ADME, cell-based
Outline: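 Naphthofluorescein-labelled cyclic peptides (5 μM final, 0.5% DMSO, in DMEM with 10% FBS) were applied to HeLa cells, seeded the day before at 15 × 10^4 per well, for 2 h at 37 °C. Cells were washed with cold DPBS, trypsinized and analysed by flow cytometry. Mean fluorescence was expressed as % of CPP9; n = 3.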

[13] = Half life in 25% human serum at 100 uM incubated for 24 hrs at 37 degC by HPLC analysis; assay type: ADME, cell-free
Outline: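 Human serum diluted 1:4 in DPBS was pre-warmed to 37 °C, and peptide (100 μM final) was incubated in it at 37 °C. At each time point, aliquots were deproteinized with 15% TCA in MeOH plus MeCN for 24 h at 4 °C and centrifuged. Supernatants were analysed by reversed-phase HPLC, reading at 214 nm, for intact peptide remaining.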

T2 sequence (Q15599 whole entry, the tested form may be a part): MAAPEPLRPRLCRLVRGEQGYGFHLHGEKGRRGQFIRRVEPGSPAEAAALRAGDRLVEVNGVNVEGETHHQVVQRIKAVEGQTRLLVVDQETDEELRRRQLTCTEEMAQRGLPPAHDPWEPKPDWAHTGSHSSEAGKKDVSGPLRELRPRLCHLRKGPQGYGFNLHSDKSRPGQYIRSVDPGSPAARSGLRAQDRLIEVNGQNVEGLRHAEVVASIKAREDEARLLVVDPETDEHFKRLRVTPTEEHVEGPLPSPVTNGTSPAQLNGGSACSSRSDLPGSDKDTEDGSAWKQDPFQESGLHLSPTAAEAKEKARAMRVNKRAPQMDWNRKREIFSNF
Chain of Cystic fibrosis transmembrane conductance regulator (Homo sapiens), P13569 [F508del] (P13569 as listed by the source): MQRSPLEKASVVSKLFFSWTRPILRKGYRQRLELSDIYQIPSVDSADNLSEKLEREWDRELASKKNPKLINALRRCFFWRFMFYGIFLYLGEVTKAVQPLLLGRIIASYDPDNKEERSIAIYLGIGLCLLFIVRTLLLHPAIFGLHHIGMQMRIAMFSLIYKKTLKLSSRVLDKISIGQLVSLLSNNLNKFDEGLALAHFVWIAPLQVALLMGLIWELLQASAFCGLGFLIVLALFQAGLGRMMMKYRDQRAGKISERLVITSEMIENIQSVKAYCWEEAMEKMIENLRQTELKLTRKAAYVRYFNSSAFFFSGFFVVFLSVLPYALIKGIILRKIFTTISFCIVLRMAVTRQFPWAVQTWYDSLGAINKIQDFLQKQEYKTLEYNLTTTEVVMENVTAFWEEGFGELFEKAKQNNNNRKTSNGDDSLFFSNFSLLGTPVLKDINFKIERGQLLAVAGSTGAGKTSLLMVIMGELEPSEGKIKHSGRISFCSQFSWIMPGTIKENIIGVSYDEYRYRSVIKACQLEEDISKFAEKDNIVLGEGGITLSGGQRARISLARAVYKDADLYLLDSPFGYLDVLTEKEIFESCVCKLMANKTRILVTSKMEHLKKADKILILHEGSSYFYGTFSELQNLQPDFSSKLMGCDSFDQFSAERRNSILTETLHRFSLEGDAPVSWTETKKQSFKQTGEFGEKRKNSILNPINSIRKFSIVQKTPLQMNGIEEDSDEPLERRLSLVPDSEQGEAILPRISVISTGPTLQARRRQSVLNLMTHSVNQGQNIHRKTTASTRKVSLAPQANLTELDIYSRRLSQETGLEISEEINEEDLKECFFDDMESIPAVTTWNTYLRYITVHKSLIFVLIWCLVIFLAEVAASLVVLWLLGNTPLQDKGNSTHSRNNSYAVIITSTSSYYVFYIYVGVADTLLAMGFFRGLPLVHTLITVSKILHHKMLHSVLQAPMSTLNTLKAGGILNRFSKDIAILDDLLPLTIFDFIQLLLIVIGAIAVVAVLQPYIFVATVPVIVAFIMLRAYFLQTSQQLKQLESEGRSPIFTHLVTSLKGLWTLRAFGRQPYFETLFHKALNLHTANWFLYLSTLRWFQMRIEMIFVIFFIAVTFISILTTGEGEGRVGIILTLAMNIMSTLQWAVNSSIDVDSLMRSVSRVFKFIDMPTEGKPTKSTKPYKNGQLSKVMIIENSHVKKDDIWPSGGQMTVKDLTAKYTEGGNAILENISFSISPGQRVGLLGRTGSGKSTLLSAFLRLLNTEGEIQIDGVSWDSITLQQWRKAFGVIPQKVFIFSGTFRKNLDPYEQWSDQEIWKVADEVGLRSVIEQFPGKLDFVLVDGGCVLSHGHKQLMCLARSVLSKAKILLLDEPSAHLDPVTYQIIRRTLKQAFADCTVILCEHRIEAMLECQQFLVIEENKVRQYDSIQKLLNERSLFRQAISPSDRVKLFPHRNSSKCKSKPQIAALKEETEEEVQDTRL

For `N=C(N)NCCC[C@@H]1NC(=O)[C@H](Cc2ccc3ccccc3c2)NC(=O)[C@@H](Cc2ccccc2)NC(=O)[C@H](CCC(N)=O)NC(=O)[C@@H](CCCNC(=N)N)NC(=O)[C@H](CCCNC(=N)N)NC(=O)[C@@H](CCCNC(=N)N)NC1=O` (cyclo([2Nal]R[dR]R[dR]Q[dF])), which Drug uptake [1] is on record?
The Drug uptake was 62%.

For `CC(=O)N[C@H]1CSSC(C)(C)[C@@H](C(=O)N[C@H](C(=O)N[C@@H](CCCNC(=N)N)C(=O)N[C@H](C(=O)O)C(C)(C)C)[C@@H](C)O)NC(=O)[C@@H]2CCCCN2C(=O)[C@H](Cc2csc3ccccc23)NC(=O)[C@H](Cc2ccc3ccccc3c2)NC(=O)[C@H](CCCNC(=N)N)NC(=O)[C@H](CCCNC(=N)N)NC(=O)[C@@H](CCCNC(=N)N)NC1=O` (Ac-C[dR]RR[2Nal][Bta][Pip][Pen]TR[Tle]-OH; disulfide 1-8), which Drug metabolism [2] is on record?
Its Drug metabolism is “Metabolite_Detected”.

What about the Activity [3] of the same compound?
The Activity was “Non-Toxic”.

And the Activity (HCT-116)?
Its Activity is “Non-Toxic”.

What about the Activity (NCI-H358) of the same compound?
Its Activity is “Non-Toxic”.

What about the conc. at maximal effect (Epithelial cell) of the same compound?
Its conc. at maximal effect is 100 nM.

And the inhibition (Epithelial cell)?
The inhibition was “Dose-dependent effect”.

With `CC(C)(CO)c1cc2cc(NC(=O)C3(c4ccc5c(c4)OC(F)(F)O5)CC3)c(F)cc2n1C[C@@H](O)CO` as the compound, how does the Activity [4] read?
Its Activity is “Active”.

With `C[C@@H](O)[C@H](NC(=O)[C@@H](NC(=O)[C@@H](NC(=O)[C@H](Cc1csc2ccccc12)NC(=O)[C@H](Cc1ccc2ccccc2c1)NC(=O)[C@H](CCCNC(=N)N)NC(=O)[C@H](CCCNC(=N)N)NC(=O)[C@@H](CCCNC(=N)N)NC(=O)[C@H](CS)NC(=O)COCCOCCNC(=O)c1ccc2c(c1)C(=O)OC21c2ccc(O)cc2Oc2cc(O)ccc21)C(C)(C)S)C(C)(C)C)C(=O)N[C@@H](CCCNC(=N)N)C(=O)N[C@H](C(=O)O)C(C)(C)C` as the compound, how does the Kd [5] read?
The Kd was 330 nM.

And the Kd [6]?
The Kd was 560 nM.

What about the Kd [7] of the same compound?
Its Kd is 2820 nM.

What about the Ratio (Homo sapiens [8]) of the same compound?
The Ratio was 6.7.

And the Ratio (Homo sapiens [9])?
Its Ratio is 11.4.

And the Kd [10]?
Its Kd is 49 nM.

With `CC(=O)N[C@@H](CS)C(=O)N[C@H](CCCNC(=N)N)C(=O)N[C@@H](CCCNC(=N)N)C(=O)N[C@@H](CCCNC(=N)N)C(=O)N[C@@H](Cc1ccc2ccccc2c1)C(=O)N[C@@H](Cc1csc2ccccc12)C(=O)N1CCCC[C@H]1C(=O)N[C@H](C(=O)N[C@H](C(=O)N[C@@H](CCCNC(=N)N)C(=O)N[C@H](C(=O)O)C(C)(C)C)[C@@H](C)O)C(C)(C)S` (Ac-C[dR]RR[2Nal][Bta][Pip][Pen]TR[Tle]-OH) as the compound, how does the IC50 [11] read?
The IC50 was 20 nM.

What about the Drug uptake [12] of the same compound?
The Drug uptake was 61%.

What about the half-life at 100 µM [13] of the same compound?
The half-life at 100 µM was greater than 24 h.
